Compounds with a hit are over-represented: about 1.9% of the library has one in this group of screens.
CFTR F508del cor: F508del CFTR correction, initial screen, CFBE line, single point; CFBE cells, YFP halide quenching; stimulated with forskolin plus potentiator P3; % fluorescence drop versus neutral controls; activity (quench increase), % at 7.58 µM; 350,000 tested, 0.36% active;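 active = mean added fluorescence quench of at least 8% versus neutral control, with both replicates also reaching 8%; inconclusive = only one of the mean or replicate conditions met; inactive = mean below 8% and not both replicates reaching 8%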;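 note: cells transiently co-express mutant CFTR-F508del with the halide-sensitive YFP; corrector assay measuring rescue of mutant channel to the surface after 24 h compound exposure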
FN deposition inh: inhibitors of fibronectin matrix deposition, primary screen, AH1F cells, Alexa488-fibronectin fluorescence, plate reader. AH1F fibroblasts, overnight. inhibition, % at 12.6 µM. 350,000 tested, 0.086% active. AID 743247, 2014;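 active = mean inhibition across replicates of 30% or more, regardless of how many single replicates reach that level; inconclusive = mean under 30% yet at least half of replicates reach 30%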;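 note: positive control wells lacked labelled fibronectin entirely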
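Assay system: AH1F fibroblast monolayer, labelled fibronectin deposition. Amount: 10000 cells per well. Also added: labelled fibronectin 24 nM. Compound: single-point pinned compound. Incubation: cell attachment 1 h, compound and FN exposure overnight. Detection: fluorescence after three HBSS washes, excitation 485 nm, emission 525 nm. Read-out: inhibition of fibronectin deposition signal.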
DENV2 CPE rescue: inhibitors of DENV2 cytopathic effect, primary screen, cell-based, plate reader, single concentration | DENV2-infected cells, cytopathic effect rescue | CPE inhibition, % at 9.99 µM | 350,000 tested, 1.7% active; in the data active = CPE inhibition above about 20%, passing the limit was not always enough; inconclusive = no clear call, values can overlap the other calls; tested in BHK-21 cells;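 note: 0% = median of neutral control wells and 100% = median of positive control wells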
PGC1a acetyl inh: inhibitors of PGC1a acetylation signal, primary screen, cell-based, U2OS, AlphaScreen, inhibitor mode; AlphaScreen anti-acetyl-lysine; with virally co-expressed GCN5 acetyltransferase; inhibition, % at 15.6 µM; 350,000 tested, 0.17% active; AID 651687, 2012;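 active = every replicate shows inhibition of at least 40%; inconclusive = mean inhibition at least 40% but some replicate below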;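 note: 0% = neutral control wells and 100% = positive control wells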
Xi reactivation: activators of inactive X chromosome reactivation, primary screen, imaging, XiGFP fibroblasts, GFP high-content imaging, set 2 | XiGFP mouse fibroblasts, % GFP-positive cells imaging, 3 d; cells co-treated with 5-aza-dC sensitizer; scaled so ellipticine positive control = 100% | activation, % at 7.58 µM | 360,000 tested, 0.055% active | AID 743238, 2013;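 active = mean normalized replicate activation at least 10% and every replicate at or above 10%; inconclusive = only one of the two criteria met; inactive = mean below 10% and not all replicates reach 10%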;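 note: 0% = median of on-plate neutral control wells and 100% = ellipticine 6 µM median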
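Assay system – SV40-immortalized XiGFP fibroblast cells, line 68-5-11 · Buffer or medium – DMEM supplemented with 5-aza-dC as sensitizing agent · Dosing – one concentration, pinned · Benchmarks – positive control ellipticine, 6 µM final · Times – 3 days compound exposure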
Cneo AK release: Cryptococcus neoformans cell lysis inducers, primary screen, AK release luminescence, single concentration | C. neoformans lysis, adenylate kinase release luminescence, 4 h; normalised: neutral wells 0, clomiphene wells 100 | lysis activity, % at 15 µM | 360,000 tested, 0.2% active | AID 651654, 2012;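 active = mean lysis activity across replicates of at least 80%, whatever share of replicates individually reach that level; inactive = mean lysis activity below 80%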
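Test system: log-phase Cryptococcus neoformans yeast cells; Quantity: yeast cell density of 5 × 10^6 cells/mL; Buffer or medium: YPD; Doses: single compound concentration per well; Timing: 4 h at 37 °C static, read 1 h later; Measured by: AK luminescence; Read-out basis: lysis from increased AK signal; Control set: Clomiphene as positive control.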
Starred values were filed as active, the others as inactive; ? = inconclusive; . = no result shown; ! = not confirmed by another sample.

SMILES | CFTR F508del cor | FN deposition inh | DENV2 CPE rescue | PGC1a acetyl inh | Xi reactivation | Cneo AK release
CNC[C@H]1Oc2ccc(NC(=O)Cn3cnnn3)cc2C(=O)N([C@@H](C)CO)C[C@H]1C | 0 | 2 | 32* | 2 | 0 | -6
C=CC[C@@H](CC(=O)N[C@H](CO)Cc1ccccc1)C(=O)N[C@@H](C)COC(=O)[C@@H](CC=C)Cc1ccc(F)cc1 | -1 | -1 | 41* | . | -1 | 3
C[C@@H]1CCCCO[C@@H](CN(C)CC2CCCCC2)[C@@H](C)CN([C@H](C)CO)C(=O)c2cc(NS(=O)(=O)c3ccc(Cl)cc3)ccc2O1 | 0 | -9 | 63*! | 16 | 0 | 4
O=C(OC(C(=O)NCc1ccccc1)c1ccco1)c1ccccc1 (configuration not stated) | 0 | . | 38* | 5 | . | 1
C[C@@H]1CN([C@H](C)CO)S(=O)(=O)c2ccc(-c3cncnc3)cc2O[C@H]1CN(C)C | 3 | . | 34* | -5 | 0 | -1
O=C(Nc1ccccc1)N(CCCN1CCOCC1)Cc1cccs1 | -1 | -14 | -1 | 1 | 0 | -1
C[C@@H]1CN([C@H](C)CO)C(=O)Cc2cc(NC(=O)CCCCCC(=O)Nc3ccccc3N)ccc2O[C@@H]1CN(C)Cc1ccc(C(F)(F)F)cc1 | 0 | -12 | 81* | 1 | 1 | 2
COc1ccccc1-c1ccc2c(c1)[C@H]1[C@H](CCN1S(=O)(=O)c1ccccc1F)[C@H](CO)N2 | 2 | -2 | 23* | -10 | 0 | -1
CO[C@H]1CN(C)C(=O)c2ccc(NC(=O)CC(F)(F)F)cc2OC[C@@H](C)N(C(C)=O)C[C@@H]1C | -4 | -18 | 10 | -4 | 0 | .
O=C(Cc1ccccc1)NNC(=S)Nc1ccccc1 | 0 | 2 | -12 | -6 | 0 | .
C/C=C/c1ccc(C2[C@@H]3CN(C(=O)Nc4ccc(C(F)(F)F)cc4)C[C@H]2N3)cc1 (some centres not stated) | -4 | 3 | 41*! | 1 | 0 | .
Cn1cnc(S(=O)(=O)N[C@H]2CC[C@H](CC(=O)NCC3CCCCC3)O[C@@H]2CO)c1 | 2 | -14 | -1 | 9 | 0 | 44
O=S(=O)(c1cccc(F)c1)N1[C@@H]2CNC[C@H]1C2c1ccc(-c2ccccc2)cc1 (some centres not stated) | 0 | 1 | -5 | -41 | 0 | .
N#Cc1ccc(CN2CCN(C(=O)CNC(=O)Cc3cccc4ccccc34)CC2)cc1 | 0 | 3 | 2 | 10 | 0 | -1
COc1ccc(C#Cc2ccc([C@@H]3[C@@H](CO)N4CCCCN(Cc5ccccc5F)C[C@H]34)cc2)cc1 | 2 | . | -34 | -39 | 0 | 7
C[C@@H]1CN([C@@H](C)CO)C(=O)Cc2cc(NS(=O)(=O)c3ccc(F)cc3)ccc2O[C@H]1CN(C)CC1CC1 | -1 | -3 | -3 | -9 | 0 | -3
Cc1ccc(-c2cnc3c(c2)C(=O)N([C@@H](C)CO)C[C@@H](C)[C@H](CN(C)C(=O)c2cccc(F)c2)O3)cc1 | 4 | -19 | 2 | -1 | -1 | 3
Cc1cccc(S(=O)(=O)N[C@@H]2CC[C@@H](CCNC(=O)c3cnccn3)O[C@@H]2CO)c1 | 1 | -7 | 31* | 4 | 0 | 53
CC(C)CC#Cc1ccc2c(c1)O[C@H](CN(C)C(=O)c1ccccc1F)[C@H](C)CN([C@H](C)CO)S2(=O)=O | -8 | . | -16 | -8 | -1 | 3
CCOC(=O)C1=C(C)N(CCCC(=O)O)C(=O)NC1c1ccc([N+](=O)[O-])cc1 (configuration not stated) | -1 | -8 | 102* | . | 0 | 2
C[C@H](CO)N1C[C@H](C)[C@H](CN(C)Cc2ccc(-c3ccccc3)cc2)Oc2ccc(NC(=O)CCCCCC(=O)Nc3ccccc3N)cc2CC1=O | 0 | . | 2 | -2 | 0 | -1
C[C@@H]1CN([C@H](C)CO)S(=O)(=O)c2ccc(C#Cc3ccccn3)cc2O[C@@H]1CN(C)Cc1ccccc1 | -3 | -7 | -3 | -5 | -1 | -1
C[C@@H]1CCCCO[C@H](CN(C)Cc2ccc(C(=O)O)cc2)[C@@H](C)CN([C@H](C)CO)C(=O)c2cc(NS(=O)(=O)c3ccc(Cl)cc3)ccc2O1 | -4 | -4 | -9 | -2 | 0 | 3
NC1=NC(=O)/C(=C\c2cccnc2)S1 | 0 | 3 | -1 | . | 0 | .
O=C(C[C@H]1CC[C@@H]2[C@H](COC[C@H](O)CN2S(=O)(=O)c2cccc(Cl)c2)O1)N1CCOCC1 | 0 | 10 | 21* | 9 | 0 | -1
SMILES | CFTR F508del cor | FN deposition inh | DENV2 CPE rescue | PGC1a acetyl inh | Xi reactivation | Cneo AK release
CN(C)C(=O)c1cccc(-c2ccccc2[C@H]2[C@@H](CO)N(C(=O)C3CC3)[C@H]2C#N)c1 | 1 | -4 | 1 | -3 | 0 | .
COc1ccc(NC(=O)N2CC(=O)N3[C@H](C2)[C@@H](c2ccc(-c4ccccc4)cc2)[C@@H]3CO)cc1 | 0 | . | 12 | 10 | 0 | .
COc1ccc2c3c([nH]c2c1)[C@@H](CO)N(S(=O)(=O)c1ccc(C)cc1)CC31CN(C(=O)Cc2cccnc2)C1 | 1 | . | -5 | -6 | 0 | .
Cc1noc(C)c1S(=O)(=O)Nc1ccc2c(c1)C(=O)N([C@H](C)CO)C[C@@H](C)[C@H](CN(C)C(=O)Nc1ccccc1)O2 | -1 | . | -11 | -1 | 0 | -2
O=C(C[C@H]1C[C@H]2c3cc(NC(=O)Nc4ccccc4F)ccc3O[C@H]2[C@@H](CO)O1)NCCc1ccccc1 | -1 | . | 3 | -11 | 0 | 23
CCCNC(=O)N1CC2(C1)[C@H](c1ccccc1)[C@H](CO)N2C(=O)CC1CC1 | 0 | 2 | 23* | 0 | 0 | .
C[C@H]1CCCCO[C@@H](CN(C)C(=O)Nc2ccc(C(F)(F)F)cc2)[C@@H](C)CN([C@@H](C)CO)C(=O)c2cc(NC(=O)Nc3ccc(F)cc3)ccc2O1 | 8.3* | -1 | -1 | 5 | 0 | -4
O=C(CSc1nccn1Cc1ccco1)Nc1ccccc1F | 0 | . | -1 | . | 0 | 4
Cc1nnc(SCC(=O)N2CCC(c3noc4ccc(F)cc34)CC2)s1 | 0 | . | 0 | 57* | . | -2
CC(=O)N(C)C[C@@H]1Oc2ncc(C#CC(C)(C)O)cc2C(=O)N([C@@H](C)CO)C[C@H]1C | -1 | -10 | 20* | -1 | -1 | -4

Screening data: PubChem, Broad Institute
